Consider 2 compounds from ChEMBL document CHEMBL1148956, “New sesquiterpenes from Pluchea arabica” (J Nat Prod, 2004).

Converted amounts (≈) assume the structure as drawn. The source made the active and inactive calls. No cut-off for these calls is given here. Where only a bound is given, the exact number is not on record here.

Series [1] has as its system Radical scavenging activity. In words: Antioxidant activity assessed as DPPH free radical scavenging activity relative to control. Format: functional. For orientation: Loss of DPPH colour is used to gauge radical scavenging.
Series [2] is described as follows: Toxicity against brine shrimp larvae. Format: organism-based. Conditions: artemia, in vivo.
Another series concerns Staphylococcus aureus. Nature of the series: Antimicrobial activity against Staphylococcus aureus ATCC 29213 by agar-dilution-streak method. Format: functional. In outline: (§1)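 Screened with the agar-dilution-streak method. MIC was set by broth dilution following NCCLS. Compounds were dissolved in DMSO and diluted to graded concentrations in tryptone soy broth.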
The next series relates to Escherichia coli. Nature of the series: Antimicrobial activity against Escherichia coli ATCC 9637 up to 500 ug/ml by agar-dilution-streak method. It counts as functional, organism-based.
Another series concerns Pseudomonas aeruginosa. In words: Antimicrobial activity against Pseudomonas aeruginosa ATCC 27853 up to 500 ug/ml by agar-dilution-streak method. Format: functional, organism-based. The method in brief:
as §1

A further series deals with Candida albicans. Nature of the series: Antimicrobial activity against Candida albicans ATCC 10231 up to 500 ug/ml by agar-dilution-streak method. It counts as functional, organism-based. In outline:
as §1

The test system of another series is Klebsiella pneumoniae. In words: Antimicrobial activity against Klebsiella pneumoniae ATCC 10031 up to 500 ug/ml by agar-dilution-streak method. It counts as functional, organism-based. In outline:
as §1

The next series deals with Salmonella enterica. Nature of the series: Antimicrobial activity against Salmonella choleraesuis ATCC 14028 up to 500 ug/ml by agar-dilution-streak method. It counts as functional, organism-based. In outline:
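Salmonella choleraesuis ATCC 14028 was tested by the agar-dilution-streak method, alongside S. aureus ATCC 29213, P. aeruginosa ATCC 27853, C. albicans ATCC 10231 and K. pneumoniae ATCC 10031. Test compounds were dissolved in DMSO.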

As for `C=C1C(CC2C[C@H](O)C=C2C)C(C)(C)C[C@H]1O` (stereo partly specified) [GODOTOL A], the Activity in series [1] was less than 10%. In addition, in series [2], the LC50 – broadly, the concentration lethal to half of the exposed cells or organisms – is 290 mg/L (≈ 1230 µM). It took 250 mg/L (≈ 1060 µM) to inhibit growth against Staphylococcus aureus (MIC). In addition, the outcome in the series on Escherichia coli, in the series with Pseudomonas aeruginosa, with Candida albicans, in the series with Klebsiella pneumoniae and in the series with Salmonella enterica was inactive.
With `C=C1C[C@@H](O)C=C(C)C2C1CC[C@@H](O)C2(C)C` (stereo partly specified) [GODOTOL B], the Activity in series [1] is less than 10%. Besides, in series [2], the LC50 was 540 mg/L (≈ 2280 µM). Moreover, the minimum inhibitory concentration (MIC) (in general, the lowest concentration that inhibits growth of the organism) with Staphylococcus aureus is 500 mg/L (≈ 2120 µM). The result with Escherichia coli, in the series on Pseudomonas aeruginosa, in the series on Candida albicans, in the series on Klebsiella pneumoniae and with Salmonella enterica was inactive.
